A selection: hits, their analogues and other compounds. The true share with any hit is near 2.1%.
CDK5 inh = blocks human CDK5/p35 kinase activity | Q00535+Q15078 | Recombinant CDK5/p35, ADP-Glo luminescence, 60 min | inhibition, % at 10 µM | 330,000 tested, 0.01% active | AID 488839;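 active means highest replicate inhibition of at least 50% and at least 75% of replicates reaching 50%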;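 further: plate controls were DMSO neutral control for no effect and GW8510 at 10 µM for full effect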
PKA-R1A activ = PKA-R1A complex activation | P00514+P68181 | PKA-R1A dissociation, Cy5-IP20 fluorescence polarization; scaled: DMSO 0%, 113 µM cGMP 100% | activation, % at 11.4 µM | 340,000 tested, 0.083% active | AID 504707;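 active means percent activation above the mean of all tested compounds plus 3 SD, cut at about 19% in these data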;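 further: higher means more PKAc released from R1A so a rise in polarization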
PKA-R2B activ = activators of human PKA-R2B complex | P22694+P31323 | PKA-R2B holoenzyme dissociation, Cy5-IP20 fluorescence polarization; R2B truncated from residue 108, S112A mutant; 0% DMSO only, 100% 113 µM cGMP | activation, % at 11.4 µM | 340,000 tested, 0.079% active | AID 504700;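 active means activation above a cutoff set at the mean over all compounds plus 3 SD, cut at about 18% in these data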;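 further: higher means more holoenzyme dissociation and a rise in polarization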
dFosB act-1 = enhances mouse delta FosB homodimer DNA binding. P13346. purified delta FosB, TAMRA-CDK5 oligo fluorescence polarization; percent of positive-control signal above neutral wells. activation, % at 25 µM. 340,000 tested, 0.99% active;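 active means mean activation above about 17%, with every replicate also reaching it, limit read from the data, passing the limit was not always enough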
Target sequence (P13346 whole entry, looked up): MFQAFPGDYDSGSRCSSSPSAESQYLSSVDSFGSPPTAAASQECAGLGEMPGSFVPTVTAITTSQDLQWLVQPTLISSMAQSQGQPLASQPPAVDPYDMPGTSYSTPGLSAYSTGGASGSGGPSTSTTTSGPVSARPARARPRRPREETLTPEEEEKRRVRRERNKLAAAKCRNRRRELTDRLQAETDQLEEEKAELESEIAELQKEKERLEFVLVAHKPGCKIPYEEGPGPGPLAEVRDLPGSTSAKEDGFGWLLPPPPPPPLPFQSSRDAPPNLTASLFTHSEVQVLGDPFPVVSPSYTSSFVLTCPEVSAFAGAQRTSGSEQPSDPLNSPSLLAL
SR-BI HDL uptake = inhibitors of mouse SR-BI mediated HDL lipid uptake; ldlA[mSR-BI] CHO cells, DiI-HDL uptake fluorescence, 3 h; inhibition, % at 12.5 µM; 320,000 tested, 0.96% active;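 active means mean replicate inhibition of at least 70% and a set share of replicates each scoring 70 or more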;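 further: 0% = median of neutral control wells and 100% = median of positive control wells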
SR-BI uptake up = SR-BI HDL lipid transfer activation; activation, % at 12.5 µM; CHO ldlA[mSR-BI] cells, DiI-HDL uptake fluorescence, 3 h; 100 = double the neutral-control signal; 320,000 tested, 0.096% active;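 active means mean replicate activation of at least 60% and every replicate at or above 60%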;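 further: 0% = median plate neutral-control signal and 100% = twice that signal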
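Assay system: LDL receptor-deficient CHO ldlA cells overexpressing murine SR-BI / Medium: BSA-supplemented, HEPES-buffered Ham's F12, pH 7.4 / Probe or stimulus: DiI-labelled HDL at 10 µg/mL final / Timing: compound with DiI-HDL co-incubation, 3 h at 37 °C / Technique: bottom-read cell fluorescence after medium removal, ex 550/em 595 nm / Measure: HDL uptake via cellular fluorescence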
DiI quench = DiI fluorescence quenching in cell-free counter-screen; shares compounds with SR-BI HDL uptake; cell-free DiI-HDL fluorescence quenching, 30 min; AC50, µM (top dose mostly 35 µM), without a hit: at the highest dose activity change, negative = quenching; 470 tested, 20% active; AID 540326;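 active means quenching, a falling signal, with AC50 below a set limit tied to the top valid dose, actives reach about 32 µM in these data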
dFosB act-2 = enhances mouse delta FosB homodimer binding to DNA. shares compounds with dFosB act-1. purified delta FosB, TAMRA-CDK5 oligo fluorescence polarization; normalised: neutral wells 0, positive control 100. activation, % at 24.9 µM. 2,400 tested, under 10 active;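 active means highest replicate activation at or above 34% and every replicate reaching that threshold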;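 further: higher polarization means more probe DNA bound by delta FosB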
R2B FP artifact = counter-screen for PKA-R2B activators: fluorescence polarization artifacts; 270 tested, 6% active; activation, % at 11.4 µM; FP artifact counterscreen; shares compounds with PKA-R2B activ; in the data active means activation above about 20%;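 further: Cy5 labelled IP20 peptide probe with compound but no PKA protein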
PKA-R2B confirm = PKA-R2B complex activation, confirmation; fluorescence polarization; activation, % at 11.4 µM; shares compounds with PKA-R2B activ; AID 504797; 270 tested, 9% active; in the data active means activation above about 19%
R1A FP artifact = FP assay interference, PKA-R1A counter-screen; shares compounds with PKA-R1A activ; Cy5-IP20 peptide alone, fluorescence polarization artifact counterscreen; activation, % at 11.4 µM; 280 tested, 7% active; AID 504799;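 active means mean activation over triplicate runs exceeds the adjusted cutoff derived for the parent primary screen, cut at about 19% in these data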;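 further: no PKA protein present so any polarization rise reflects compound interference; 0% = tracer peptide mix alone and 100% = mix with added PKA catalytic subunit; higher means stronger polarization artifact and likely false positive in parent screen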
PKA-R1A act conf = confirmation of PKA-R1A complex activators; shares compounds with PKA-R1A activ; Cy5-IP20 fluorescence polarization, PKA-R1A holoenzyme dissociation; activation, % at 11.4 µM; 280 tested, 9% active; AID 504800;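 active means mean activation over replicate wells exceeds the adjusted hit threshold taken from the earlier primary screen, cut at about 20% in these data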;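 further: 0% = holoenzyme mix with DMSO only and 100% = cGMP-activated control wells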
Target sequence (P00514 whole entry, looked up): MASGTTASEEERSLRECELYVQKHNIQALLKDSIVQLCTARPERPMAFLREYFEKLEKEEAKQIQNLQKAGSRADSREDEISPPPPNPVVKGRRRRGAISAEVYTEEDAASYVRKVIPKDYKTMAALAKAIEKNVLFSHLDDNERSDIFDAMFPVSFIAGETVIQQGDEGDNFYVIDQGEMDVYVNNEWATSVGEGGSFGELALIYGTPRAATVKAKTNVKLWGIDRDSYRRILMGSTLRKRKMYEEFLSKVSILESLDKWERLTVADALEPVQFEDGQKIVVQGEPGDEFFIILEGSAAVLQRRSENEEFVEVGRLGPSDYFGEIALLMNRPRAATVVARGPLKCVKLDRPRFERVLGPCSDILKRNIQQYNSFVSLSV
The depositor's hits bear a star; · = no result given.

SMILES | CDK5 inh | PKA-R1A activ | PKA-R2B activ | dFosB act-1 | SR-BI HDL uptake | SR-BI uptake up | others
Cc1cccc(OCC(=O)N2CCN(Cc3ccc4c(c3)OCO4)CC2)c1 | -0.6 | -0.1 | -13.9 | -3.3 | -4.5 | 4.5
CN(C(=O)Cc1ccc(Cl)c(Cl)c1)C(CN1CCCC1)c1cccc(OCC(=O)O)c1 (configuration not stated) | -0.9 | 19.0* | -5.5 | 4.6 | -12.9 | 12.9 | R1A FP artifact=4.4;PKA-R1A act conf=-0.8
CCCCCCn1c(=O)c(C(=O)Nc2cnccn2)c(O)c2ccccc21 | -0.6 | -1.5 | -5.7 | -3.6 | 81.6* | -81.6 | DiI quench=-5.1%
O=C1CC23c4ccccc4N4C(=O)CC5OCC=C6CN1C2CC6C5C43 (configuration not stated) | 1.8 | -1.4 | 5.2 | -13.1 | -6.4 | 6.4
Cc1nc2ccccc2c(=O)n1-c1ccc(Br)cn1 | 1.0 | · | · | 2.7 | 0.3 | -0.3
NCCNc1ccc([N+](=O)[O-])c2cccnc12 | 0.0 | 0.5 | -4.6 | 16.5* | -8.3 | 8.3 | dFosB act-2=8.5
CCN1C[C@]2(OC(=O)c3ccccc3NC(C)=O)CCC(OC)C34C5C[C@H]6C(OC)[C@]5(O)[C@](O)(C[C@@H]6OC)C(C[C@@H]32)[C@H]14 (some centres not stated) | 0.3 | -13.5 | 8.2 | 6.8 | -30.4 | 30.4
CCN(CC)C(=O)c1ccc(NC(=O)CNC(C)c2cccc3ccccc23)cc1 (configuration not stated) | 0.3 | 3.4 | 0.2 | -3.4 | 70.0 | -70.0
Cc1ccc(C(=O)N2CC2C)cc1 (configuration not stated) | -2.7 | 0.1 | -5.6 | -3.3 | -1.2 | 1.2
CC(=O)OCC12CC(OC(=O)CC(C)C)C(C)=CC1OC1C(O)C(OC(C)=O)C2(C)C12CO2 (configuration not stated) | 0.7 | 2.1 | 2.1 | -6.6 | -16.6 | 16.6
Cc1cc(N(CCCl)CCCl)ccc1C=Cc1ccncn1 | 1.5 | 4.0 | 3.0 | -7.7 | 76.2* | -76.2
COc1ccc(NP2(=O)OCC(C)(N)CO2)cc1 (configuration not stated) | 1.1 | 19.5* | 5.7 | 1.8 | -20.7 | 20.7 | R1A FP artifact=-1.1;PKA-R1A act conf=-1.1
COc1ccc(C2=NCC(=O)N(CC(=O)NCc3ccco3)c3sc4c(c32)CCCC4)cc1 | 2.7 | -12.8 | -11.6 | -11.8 | 27.5 | -27.5
Cc1nc2ccccc2c(=O)n1/N=C/c1cc(Br)cc(Br)c1O | -1.4 | 2.3 | -5.2 | -12.7 | 85.4* | -85.4
O=C(c1cc(Cl)cc(Cl)c1)N1Cc2ccccc2-n2nncc2C1 | · | 2.0 | 0.3 | · | · | ·
CC1=CP(=O)(Oc2ccc([N+](=O)[O-])cc2)CC1 (configuration not stated) | · | 19.1* | -3.8 | · | · | · | R1A FP artifact=4.6;PKA-R1A act conf=2.6
O=C(Nc1ccccc1F)OC1CN2CCC1CC2 (configuration not stated) | -0.7 | -2.1 | -0.7 | 2.3 | 84.0* | -84.0 | DiI quench=-2.8%
O=C(COc1ccccc1Cl)N1CCCC(N2CCN(c3ccc(F)cc3)CC2)C1 (configuration not stated) | -0.4 | 19.0* | -9.1 | -9.9 | 68.4 | -68.4 | R1A FP artifact=0.1;PKA-R1A act conf=1.6
CCNc1nc(NC(C)(C)C)nc(SC)n1 | 0.3 | -0.9 | -2.8 | -5.6 | 20.0 | -20.0
CN(C(=O)c1ccc(Cl)nc1)C1(c2ccccc2Cl)CCCCC1=O (configuration not stated) | 0.3 | -0.2 | 21.4* | -6.6 | 0.5 | -0.5 | R2B FP artifact=5.1;PKA-R2B confirm=2.6
CC1([N+](=O)[O-])COP(=O)(Nc2ccccc2F)OC1 (configuration not stated) | 0.4 | -5.8 | 0.8 | -7.5 | -16.7 | 16.7
CC(C)(C)c1ccc(S(=O)(=O)N2CC3CC(C2)c2cccc(=O)n2C3)cc1 (configuration not stated) | -1.7 | -5.3 | -5.0 | -7.1 | -11.6 | 11.6 | DiI quench=0.3%
O=C1NC(=O)C(Nc2ccccc2)C(=O)N1 | 1.1 | -1.3 | -4.1 | 1.5 | 7.4 | -7.4
C=C1[C@H]2CC[C@H]3[C@]4(C)C[C@H](O[C@@H]5OC(CO)[C@@H](OSOOO)[C@H](OS(=O)(=O)O)[C@H]5OC(=O)CC(C)C)C[C@@H](C(=O)O)[C@H]4CC[C@]3(C2)[C@H]1O (some centres not stated) | -1.3 | 18.6* | 4.2 | -5.7 | -26.1 | 26.1 | R1A FP artifact=2.4;PKA-R1A act conf=-0.4
Cc1cccc(C2=NCC(=O)N(CC(=O)NCc3ccco3)c3sc4c(c32)CCCC4)c1 | -0.1 | -3.6 | -5.3 | -5.6 | 77.3* | -77.3
CCC(CO)(C(=O)OC1C[N+]2(C)CCC1CC2)c1ccccc1 (configuration not stated) | -1.0 | -3.6 | 19.6* | -0.6 | -16.5 | 16.5 | R2B FP artifact=2.7;PKA-R2B confirm=1.1
CCC1=CCN(CCc2c(C)[nH]c3ccccc23)CC1 | 0.9 | 2.2 | -8.7 | -0.9 | 14.7 | -14.7
COc1ccc(S(=O)(=O)N2CC3CC(C2)c2cccc(=O)n2C3)cc1 (configuration not stated) | 1.0 | -2.6 | -3.4 | -1.4 | 9.2 | -9.2
Cc1c2ccncc2c(C)c2c1[nH]c1ccccc12 | 2.4 | 0.3 | -0.5 | 54.9* | 3.0 | -1.1
COC1CCC(OC2CC(C3(C)CCC4(CC(O)C(C)C(C(C)/C=C(\C)C(=O)C(C)CC(C)C(=O)O)O4)O3)OC3(OC(C4OC(O)(CO)C(C)CC4C)CC3C)C2C)OC1C (configuration not stated) | -0.1 | 3.7 | 12.4 | -16.4 | -16.1 | 16.1

Screening results deposited in PubChem by several laboratories.
